According to ChEMBL document CHEMBL1133466, “Synthesis and antimalarial activity of sixteen dispiro-1,2,4, 5-tetraoxanes: alkyl-substituted 7,8,15,16-tetraoxadispiro[5.2.5. 2]hexadecanes” (J Med Chem, 2000):

Experiments:
[1] = Evaluated for the neurotoxicity against NB2a Neuroblastoma cells.; format: functional, cell-based, Mus musculus
In short: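 Neurite outgrowth assay in NB2a neuroblastoma cells grown in high-glucose DMEM with 5% horse serum and 5% fetal calf serum, 37 °C, 5% CO2. Cells plated at 15 000 cells/mL. After 24 h, switched to serum-free medium with 0.5 mM dibutyryl cAMP plus drug at 10 and 0.1 µM for a further 24 h. Cells fixed in formaldehyde and stained with Coomassie. Average neurite length per cell measured by image analysis over 10 fields of about 20 cells; IC50 reported.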

[2] = test system: Mus musculus; test: Evaluated for the percentage of subcutaneously to Plasmodium berghei infected mice on days 3, 4, and 5 post infection.; format: functional
In short: (§1)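 Modified Thompson test. Five-week-old CD-1 mice infected ip on day 0 with drug-sensitive P. berghei KBG 173 trophozoites from a donor mouse at 60% parasitemia. Groups of five or seven mice dosed sc b.i.d. on days 3, 4 and 5 at 64 mg/kg/day. Parasitemia read on Giemsa-stained blood films on day 6, then weekly to day 60. Survival followed; mice alive and blood-film negative at day 60 counted as cured.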

[3] = test system: Plasmodium falciparum; test: Antimalarial activity against chloroquine-resistant Plasmodium falciparum W2; format: functional, organism-based
[4] = test system: Plasmodium falciparum; test: Antimalarial activity against chloroquine-sensitive Plasmodium falciparum D6; format: functional, organism-based
[5] = test system: Mus musculus; test: Evaluated for the survival of the mice when 128 mg/kg/day was administered orally to Plasmodium berghei infected mice on days 3, 4, and 5 post infection.1/8, 2/16, 1/32, 3/C(C=survival beyond 60 days); format: functional, organism-based
In short: as §1, with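 “po” for “sc”, “128” for “64”, “Giemsa” for “Parasitemia read on Giemsa-stained”, “films taken” for “films”, “Day of death recorded;” for “Survival followed;”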

[6] = test system: Mus musculus; test: Evaluated for the survival of the mice when 64 mg/kg/day was administered subcutaneously to Plasmodium berghei infected mice on days 3, 4, and 5 post infection;1/8, 2/9, 1/10, 1/13; format: functional, organism-based; in short: as §1
[7] = test system: Mus musculus; test: Evaluated for the survival of the mice when 128 mg/kg/day was administered orally to Plasmodium berghei infected mice on days 3, 4, and 5 post infection; 5/C(C=survival beyond 60 days); format: functional, organism-based
In short: as §1, with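 “po” for “sc”, “128” for “64”, “Giemsa” for “Parasitemia read on Giemsa-stained”, “films taken” for “films”, “Day of death recorded;” for “Survival followed;”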

[8] = test system: Mus musculus; test: Evaluated for the survival of the mice when 64 mg/kg/day was administered subcutaneously to Plasmodium berghei infected mice on days 3, 4, and 5 post infection; 7/C(C=survival beyond 60 days); format: functional, organism-based; in short: as §1
[9] = test system: Mus musculus; test: Evaluated for the survival of the mice when 128 mg/kg/day was administered orally to Plasmodium berghei infected mice on days 3, 4, and 5 post infection;1/9 1/26 3/C(C=survival beyond 60 days); format: functional, organism-based
In short: as §1, with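 “po” for “sc”, “128” for “64”, “Giemsa” for “Parasitemia read on Giemsa-stained”, “films taken” for “films”, “Day of death recorded;” for “Survival followed;”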

[10] = test system: Mus musculus; test: Evaluated for the survival of the mice when 64 mg/kg/day was administered subcutaneously to Plasmodium berghei infected mice on days 3, 4, and 5 post infection;1/8, 1/9, 1/10, 1/12, 1/15; format: functional, organism-based; in short: as §1
[11] = test system: Mus musculus; test: Evaluated for the survival of the mice when 64 mg/kg/day was administered subcutaneously to Plasmodium berghei infected mice on days 3, 4, and 5 post infection;1/9, 2/10, 1/18, 1/19; format: functional, organism-based; in short: as §1
[12] = test system: Mus musculus; test: Evaluated for the survival of the mice when 128 mg/kg/day was administered orally to Plasmodium berghei infected mice on days 3, 4, and 5 post infection; 1/15; 1/17; 1/18; 2/C(C=Survival beyond 60 days); format: functional, organism-based
In short: as §1, with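 “po” for “sc”, “128” for “64”, “Giemsa” for “Parasitemia read on Giemsa-stained”, “films taken” for “films”, “Day of death recorded;” for “Survival followed;”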

Row | Compound | IC50 [1] | Parasitemia [2] | IC50 [3] | IC50 [4] | other results
1 | CC1CC(C)CC2(C1)OOC1(CC(C)CC(C)C1)OO2 (stereo unspecified) | 6.7 nM | 82% | 15 nM | 30 nM | 
2 | C[C@@H]1CCCCC12OOC1(CCCC[C@@H]1C)OO2 (stereo partly specified) [WR-148999] | 8.4 nM | 11% | 32 nM | 55 nM | 
3 | CC1CCCC2(C1)OOC1(CCCC(C)C1)OO2 (stereo unspecified) | 16 nM |  | 51 nM | 76 nM | 
4 | CC1CCC(C(C)C)C2(C1)OOC1(CC(C)CCC1C(C)C)OO2 (stereo unspecified) | 37 nM | 7% | 37 nM | 47 nM | No. of mice dead/day died [5]: survival beyond 60 days; No. of mice dead/day died [6]: survival beyond 60 days
5 | CCO[C@H]1O[C@@H]2O[C@@]3(C)CC[C@H]4[C@H](C)CC[C@@H]([C@H]1C)[C@@]24OO3 [ARTEMOTIL] |  | 0% | 1.4 nM | 2.7 nM | No. of mice dead/day died [7]: survival beyond 60 days; No. of mice dead/day died [8]: survival beyond 60 days
6 | CC1CCC(C)C2(C1)OOC1(CC(C)CCC1C)OO2 (stereo unspecified) | 17 nM | 13% | 19 nM | 15 nM | No. of mice dead/day died [9]: survival beyond 60 days; No. of mice dead/day died [10]: survival beyond 60 days
7 | CC1CCC2(CC1C)OOC1(CCC(C)C(C)C1)OO2 (stereo unspecified) | 4.4 nM | 14% | 10 nM | 12 nM | No. of mice dead/day died [11]: Survival beyond 60 days; No. of mice dead/day died [12]: Survival beyond 60 days
8 | CO[C@H]1O[C@@H]2O[C@@]3(C)CC[C@H]4[C@H](C)CC[C@@H]([C@H]1C)[C@@]24OO3 [ARTEMETHER] | 351 nM |  |  |  | 
9 | CC1CCC2(OOC3(CCC(C)CC3C)OO2)C(C)C1 (stereo unspecified) | > 1 nM |  | 49 nM | 110 nM | 
10 | CCC[C@@H]1CCCCC12OOC1(CCCC[C@@H]1CCC)OO2 (stereo partly specified) |  |  | 39 nM | 84 nM | 
11 | CC1(C)CC(C)(C)CC2(C1)OOC1(CC(C)(C)CC(C)(C)C1)OO2 | 3.6 nM |  | > 1000 nM | > 1000 nM | 
12 | CC(C)(C)C1CCC2(CC1)OOC1(CCC(C(C)(C)C)CC1)OO2 (stereo unspecified) | 2.8 nM |  | 100 nM | 200 nM | 
13 | CC(C)(C)[C@H]1CCCCC12OOC1(CCCC[C@H]1C(C)(C)C)OO2 (stereo partly specified) | 3.4 nM |  | 160 nM | > 300 nM | 
14 | C[C@@H]1CC[C@H]2[C@@H](C)C(=O)O[C@@H]3O[C@@]4(C)CC[C@@H]1[C@]32OO4 [ARTEMISININ] |  |  | 7.3 nM | 8.4 nM | 
15 | CC[C@@H]1CCCCC12OOC1(CCCC[C@@H]1CC)OO2 (stereo partly specified) | 9.3 nM | 28% | 19 nM | 23 nM | 
16 | CC1CCCC2(OOC3(CCCC(C)C3C)OO2)C1C (stereo unspecified) |  | 3% | 43 nM | 50 nM | 
17 | CC1CC(C)(C)CCC12OOC1(CCC(C)(C)CC1C)OO2 (stereo unspecified) | 1.4 nM |  | > 1000 nM | > 1000 nM | 
18 | CC1CCC2(CC1)OOC1(CCC(C)CC1)OO2 (stereo unspecified) | 1.1 nM | 22% | 21 nM | 23 nM | 
19 | CC1(C)CCC2(CC1)OOC1(CCC(C)(C)CC1)OO2 | 2 nM |  | > 1000 nM | > 1000 nM | 
20 | CC(C)C1CCC(C)C2(C1)OOC1(CC(C(C)C)CCC1C)OO2 (stereo unspecified) | 40 nM |  | 94 nM | 140 nM | 
